Source: ChEMBL document CHEMBL4229424, “Design, synthesis and anticancer evaluation of acridine hydroxamic acid derivatives as dual Topo and HDAC inhibitors” (Bioorg Med Chem, 2018)
pIC50: −log10 of the molar value. Calls of active or inactive are those of the source. The calls are words filed in the database; no cut-off is given here.

What was measured:
[1] = biological target: T1, Protein deacetylase HDAC6 (Homo sapiens, UniProt Q9UBN7); test: Inhibition of HDAC6 (unknown origin) using Ac-peptide as substrate pretreated for 15 mins followed by substrate addition and measured after 1 hr by fluorescence assay
T1 sequence (Q9UBN7 whole entry): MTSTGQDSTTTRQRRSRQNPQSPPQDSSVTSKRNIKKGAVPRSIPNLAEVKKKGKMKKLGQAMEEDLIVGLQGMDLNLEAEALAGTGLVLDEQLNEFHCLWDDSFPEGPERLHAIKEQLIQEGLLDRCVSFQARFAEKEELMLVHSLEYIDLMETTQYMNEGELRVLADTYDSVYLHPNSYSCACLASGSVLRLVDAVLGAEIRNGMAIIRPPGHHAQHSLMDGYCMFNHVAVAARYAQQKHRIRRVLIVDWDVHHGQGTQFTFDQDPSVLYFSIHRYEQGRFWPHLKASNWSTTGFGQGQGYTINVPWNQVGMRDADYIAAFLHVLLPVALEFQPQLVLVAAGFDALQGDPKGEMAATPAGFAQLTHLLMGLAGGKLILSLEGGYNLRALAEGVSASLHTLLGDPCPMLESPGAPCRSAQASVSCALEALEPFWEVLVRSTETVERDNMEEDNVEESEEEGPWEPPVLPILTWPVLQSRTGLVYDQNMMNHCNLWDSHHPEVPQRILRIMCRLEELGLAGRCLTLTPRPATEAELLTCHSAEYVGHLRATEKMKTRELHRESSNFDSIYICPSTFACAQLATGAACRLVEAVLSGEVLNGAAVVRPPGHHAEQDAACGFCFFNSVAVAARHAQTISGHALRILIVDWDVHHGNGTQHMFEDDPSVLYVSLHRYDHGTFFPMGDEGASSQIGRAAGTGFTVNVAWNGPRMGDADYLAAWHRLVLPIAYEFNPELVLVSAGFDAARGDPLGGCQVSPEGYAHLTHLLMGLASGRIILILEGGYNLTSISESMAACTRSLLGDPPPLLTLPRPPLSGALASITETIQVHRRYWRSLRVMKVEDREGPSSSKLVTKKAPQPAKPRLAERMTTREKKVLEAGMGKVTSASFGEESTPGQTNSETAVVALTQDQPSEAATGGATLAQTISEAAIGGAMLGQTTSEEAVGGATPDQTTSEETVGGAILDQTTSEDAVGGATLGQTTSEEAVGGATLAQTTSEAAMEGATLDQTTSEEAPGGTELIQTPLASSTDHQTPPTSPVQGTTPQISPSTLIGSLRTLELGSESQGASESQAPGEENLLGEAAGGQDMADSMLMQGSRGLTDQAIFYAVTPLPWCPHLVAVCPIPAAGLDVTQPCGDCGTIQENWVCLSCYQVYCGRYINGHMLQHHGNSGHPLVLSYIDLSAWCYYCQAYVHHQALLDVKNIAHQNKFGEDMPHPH

U-937 [2] = test: Antiproliferative activity against human U937 cells after 48 hrs by MTT assay; format: functional, cell-based; conditions: U-937, 48 h
[3] = biological target: T2, DNA topoisomerase 1 (Homo sapiens) (UniProt P11387); test: Inhibition of human topoisomerase 1 assessed as reduction in supercoiled pBR322 plasmid DNA relaxation at 100 uM after 10 to 15 mins by ethidium bromide staining based agarose gel electrophoresis
T2 sequence (whole entry): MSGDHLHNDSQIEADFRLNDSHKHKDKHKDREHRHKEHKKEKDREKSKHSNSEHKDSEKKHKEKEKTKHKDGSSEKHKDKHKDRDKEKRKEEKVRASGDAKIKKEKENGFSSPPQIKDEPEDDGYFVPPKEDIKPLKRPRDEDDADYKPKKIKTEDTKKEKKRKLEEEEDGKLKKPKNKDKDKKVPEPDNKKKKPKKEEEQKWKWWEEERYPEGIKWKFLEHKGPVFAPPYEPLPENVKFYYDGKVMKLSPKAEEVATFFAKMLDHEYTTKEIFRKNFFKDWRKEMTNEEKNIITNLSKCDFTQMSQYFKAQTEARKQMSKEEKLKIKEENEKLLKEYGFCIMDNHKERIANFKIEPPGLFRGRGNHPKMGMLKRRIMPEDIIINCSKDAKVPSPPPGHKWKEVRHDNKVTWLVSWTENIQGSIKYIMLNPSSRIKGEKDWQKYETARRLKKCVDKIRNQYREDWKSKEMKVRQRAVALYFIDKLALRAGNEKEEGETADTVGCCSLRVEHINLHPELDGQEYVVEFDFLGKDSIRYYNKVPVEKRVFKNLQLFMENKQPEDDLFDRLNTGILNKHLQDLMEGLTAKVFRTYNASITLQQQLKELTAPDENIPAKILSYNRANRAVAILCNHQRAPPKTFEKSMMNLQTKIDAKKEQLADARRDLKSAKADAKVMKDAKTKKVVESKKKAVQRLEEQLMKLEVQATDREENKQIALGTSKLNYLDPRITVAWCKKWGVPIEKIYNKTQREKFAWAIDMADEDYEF
How it was run: (§1)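 Relaxation assay with 500 ng supercoiled pBR322 DNA and 1 unit of human Topo I or Topo II in reaction buffer (20 µL), run at 37 °C for 10-15 min. Reaction stopped with loading buffer, then 1% agarose gel in TAE at 80 V for 0.5 h. Gel stained with ethidium bromide and bands viewed under UV. Camptothecin (Topo I) and m-AMSA (Topo II) served as references.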

MDA-MB-231 = test: Antiproliferative activity against human MDA-MB-231 cells after 48 hrs by MTT assay; format: functional, cell-based; conditions: MDA-MB-231, 48 h
How it was run: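 Cells seeded at 5-10 × 10^3 per well and left 12 h at 37 °C, then given a range of concentrations (DMSO as blank) for 48 h. MTT (5 mg/mL) added for 4 h, formazan dissolved in DMSO, absorbance read at 490 nm. IC50 taken from dose-response curves of at least three independent experiments, mean ± SD.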

[4] = biological target: DNA topoisomerase 2-alpha (Homo sapiens) (UniProt P11388); test: Inhibition of human topoisomerase 2alpha expressed in Escherichia coli assessed as reduction in supercoiled pBR322 plasmid DNA relaxation at 50 to 100 uM after 10 to 15 mins by ethidium bromide staining based agarose gel electrophoresis; how it was run: as §1
HCT-116 = test: Antiproliferative activity against human HCT116 cells after 48 hrs by MTT assay; format: functional, cell-based; conditions: HCT-116, 48 h
Histone deacetylase 1 = Histone deacetylase 1 (Homo sapiens, UniProt Q13547); test: Inhibition of HDAC1 (unknown origin) using Ac-peptide as substrate pretreated for 15 mins followed by substrate addition and measured after 1 hr by fluorescence assay
Calf thymus DNA [5] = test: Binding affinity to calf thymus DNA by UV-Vis absorption spectral analysis; format: nucleic-acid assay; conditions: Bos taurus
How it was run: (§2)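 Compound held at 10 μM and titrated with increasing calf thymus DNA in Tris-HCl buffer (pH 7.4). UV–visible absorption spectra recorded, and absorbance changes plotted against DNA concentration.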

U-937 [6] = test: Induction of apoptosis in human U937 cells assessed as increase in cleaved caspase 3 levels up to 2.5 uM after 36 hrs by Western blot analysis; format: functional, cell-based
How it was run: (§3)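 U937 cells exposed to 0, 0.1, 0.5, 1 and 2.5 μM for 36 h. Cells lysed at 0 °C for 0.5 h, protein measured by BCA, and lysates run on 12% SDS-PAGE and transferred to PVDF. Blocking in 5% milk, primary antibodies (1:1000) at 4 °C overnight, HRP secondary for 2 h, ECL detection.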

U-937 [7] = test: Induction of apoptosis in human U937 cells assessed as increase in cleaved caspase 7 levels up to 2.5 uM after 36 hrs by Western blot analysis; format: functional, cell-based; how it was run: as §3
U-937 [8] = test: Induction of apoptosis in human U937 cells assessed as increase in cleaved caspase 9 levels up to 2.5 uM after 36 hrs by Western blot analysis; format: functional, cell-based; how it was run: as §3
Calf thymus DNA [9] = test: Binding affinity to calf thymus DNA by fluorescence emission spectral analysis; format: nucleic-acid assay; conditions: Bos taurus
Calf thymus DNA [10] = test: Binding affinity to calf thymus DNA assessed as maximum absorption peak at 10 uM by UV-Vis absorption spectral analysis; format: nucleic-acid assay; conditions: Bos taurus; how it was run: as §2
Calf thymus DNA [11] = test: Binding affinity to calf thymus DNA assessed as assessed as bathochromic shift at 10 uM by UV-Vis absorption spectral analysis; format: nucleic-acid assay; conditions: Bos taurus; how it was run: as §2
U-937 [12] = test: Induction of apoptosis in human U937 cells assessed as increase in cleaved caspase 8 levels up to 2.5 uM after 36 hrs by Western blot analysis; format: functional, cell-based; how it was run: as §3

DNA topoisomerase 2-alpha (Homo sapiens), sequence (P11388 whole entry): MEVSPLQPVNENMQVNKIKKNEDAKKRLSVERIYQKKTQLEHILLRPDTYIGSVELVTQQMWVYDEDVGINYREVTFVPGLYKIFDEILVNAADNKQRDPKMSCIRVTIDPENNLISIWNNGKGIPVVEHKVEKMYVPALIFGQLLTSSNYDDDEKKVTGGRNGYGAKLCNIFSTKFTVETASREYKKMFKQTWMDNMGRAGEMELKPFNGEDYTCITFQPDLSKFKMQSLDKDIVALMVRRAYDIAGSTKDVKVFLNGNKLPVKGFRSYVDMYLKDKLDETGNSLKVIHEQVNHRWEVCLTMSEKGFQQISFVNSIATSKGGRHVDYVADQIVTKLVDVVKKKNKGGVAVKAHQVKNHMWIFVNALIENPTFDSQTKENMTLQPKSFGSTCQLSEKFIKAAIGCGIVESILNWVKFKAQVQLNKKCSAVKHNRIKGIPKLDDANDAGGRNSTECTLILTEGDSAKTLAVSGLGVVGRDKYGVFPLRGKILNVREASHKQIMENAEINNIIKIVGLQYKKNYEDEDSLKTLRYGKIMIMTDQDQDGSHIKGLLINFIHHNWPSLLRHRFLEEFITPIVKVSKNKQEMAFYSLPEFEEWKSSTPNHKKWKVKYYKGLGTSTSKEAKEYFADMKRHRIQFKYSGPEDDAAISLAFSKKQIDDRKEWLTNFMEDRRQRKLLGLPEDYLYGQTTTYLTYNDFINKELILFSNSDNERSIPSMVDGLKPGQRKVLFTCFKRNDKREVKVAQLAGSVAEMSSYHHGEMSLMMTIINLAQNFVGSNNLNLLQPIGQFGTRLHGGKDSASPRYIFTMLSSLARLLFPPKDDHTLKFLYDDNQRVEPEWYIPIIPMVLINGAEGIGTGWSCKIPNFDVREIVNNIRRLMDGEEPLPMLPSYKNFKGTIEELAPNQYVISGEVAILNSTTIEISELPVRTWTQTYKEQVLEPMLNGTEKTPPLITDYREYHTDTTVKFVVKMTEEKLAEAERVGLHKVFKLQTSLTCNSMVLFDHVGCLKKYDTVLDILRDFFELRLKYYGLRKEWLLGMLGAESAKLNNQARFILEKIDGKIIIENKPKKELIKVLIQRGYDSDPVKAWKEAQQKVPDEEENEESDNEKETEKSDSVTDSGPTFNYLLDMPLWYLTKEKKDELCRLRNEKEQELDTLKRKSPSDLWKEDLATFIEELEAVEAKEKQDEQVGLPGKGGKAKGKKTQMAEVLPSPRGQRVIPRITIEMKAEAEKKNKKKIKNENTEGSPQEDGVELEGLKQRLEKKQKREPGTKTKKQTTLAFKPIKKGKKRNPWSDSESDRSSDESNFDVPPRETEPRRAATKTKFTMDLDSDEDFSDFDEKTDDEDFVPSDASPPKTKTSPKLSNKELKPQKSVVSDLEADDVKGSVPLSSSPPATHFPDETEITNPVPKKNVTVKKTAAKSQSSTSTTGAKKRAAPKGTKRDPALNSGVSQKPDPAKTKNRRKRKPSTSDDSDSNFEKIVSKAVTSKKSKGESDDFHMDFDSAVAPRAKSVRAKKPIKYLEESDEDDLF
Histone deacetylase 1, sequence (Q13547 whole entry): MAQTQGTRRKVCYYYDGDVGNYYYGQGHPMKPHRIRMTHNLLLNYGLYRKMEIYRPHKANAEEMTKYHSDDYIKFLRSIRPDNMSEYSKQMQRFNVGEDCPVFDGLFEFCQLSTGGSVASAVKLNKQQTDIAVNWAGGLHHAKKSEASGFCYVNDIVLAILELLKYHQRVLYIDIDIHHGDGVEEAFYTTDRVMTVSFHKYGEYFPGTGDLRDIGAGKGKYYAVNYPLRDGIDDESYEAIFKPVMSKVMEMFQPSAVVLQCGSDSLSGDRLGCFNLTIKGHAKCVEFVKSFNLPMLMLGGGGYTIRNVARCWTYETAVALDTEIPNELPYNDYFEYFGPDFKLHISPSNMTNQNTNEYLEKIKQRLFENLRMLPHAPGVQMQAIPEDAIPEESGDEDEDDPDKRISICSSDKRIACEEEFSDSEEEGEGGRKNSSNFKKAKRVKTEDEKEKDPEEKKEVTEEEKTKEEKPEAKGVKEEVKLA

Row | Compound | pIC50 [1] | pIC50 (U-937 [2]) | pIC50 (MDA-MB-231) | inhibition [4] | pIC50 (Histone deacetylase 1) | also measured
1 | O=C(CCc1ccc(Nc2c3ccccc3nc3ccccc23)cc1)NO | 7.00 | 6.12 | 4.54 | Active | 6.87 | inhibition [3]: Active; pIC50 (HCT-116): 5.73
2 | O=C(CCCCCn1cc(-c2cccc(Nc3c4ccccc4nc4ccccc34)c2)nn1)NO | 8.47 | 5.57 |  | Active | 7.85 | 
3 | O=C(CCCCCn1cc(-c2ccc(Nc3c4ccccc4nc4ccccc34)cc2)nn1)NO | 8.59 | 5.87 |  | Active | 8.09 | 
4 | O=C(CCCCCCn1cc(-c2cccc(Nc3c4ccccc4nc4ccccc34)c2)nn1)NO | 8.30 | 5.91 |  | Active | 8.29 | 
5 | COc1ccc2nc3cc(Cl)ccc3c(Nc3ccc(-c4cn(CCCCCC(=O)NO)nn4)cc3)c2c1 | 7.54 | 5.45 |  | Active | 6.51 | 
6 | O=C(CCCCCCC(=O)Nc1ccccc1)NO [VORINOSTAT] |  |  | 5.31 |  |  | 

Second part, led by results:

Row | pIC50 [1] | pIC50 (U-937 [2]) | pIC50 (MDA-MB-231) | inhibition [4] | pIC50 (Histone deacetylase 1) | Compound | also measured
7 | 7.88 | 5.53 |  | Active | 6.65 | COc1ccc2nc3cc(Cl)ccc3c(Nc3cccc(-c4cn(CCCCCC(=O)NO)nn4)c3)c2c1 | 
8 | 7.09 | 5.95 |  | Active | 7.18 | COc1ccc2nc3cc(Cl)ccc3c(Nc3ccc(CCC(=O)NO)cc3)c2c1 | 
9 |  |  | 5.00 | Active |  | COc1cc(NS(C)(=O)=O)ccc1Nc1c2ccccc2nc2ccccc12 [AMSACRINE] | Kb (Calf thymus DNA [5]): 1.36 ×10⁵ /M; pIC50 (HCT-116): > 6.00
10 | 8.54 | 6.05 | 5.15 | Active | 8.41 | O=C(CCCCCCn1cc(-c2ccc(Nc3c4ccccc4nc4ccccc34)cc2)nn1)NO | Activity (U-937 [6]): Active; Kb (Calf thymus DNA [5]): 1.67 ×10⁵ /M; Activity (U-937 [7]): Active; Activity (U-937 [8]): Active; Kq (Calf thymus DNA [9]): 1.56 ×10⁵ /M; Activity (Calf thymus DNA [10]): 430 nm; pIC50 (HCT-116): 5.68; Activity (Calf thymus DNA [11]): Active; Activity (U-937 [12]): Active
11 |  | 5.41 |  |  |  | COC(=O)CCc1ccc(Nc2c3ccccc3nc3ccccc23)cc1 | 
12 |  | 4.67 |  |  |  | O=C(CCCCCCn1cc(-c2ccc(Nc3c4ccccc4nc4ccccc34)cc2)nn1)NOC1CCCCO1 (configuration not stated) | 
